Experimental findings from ChEMBL document CHEMBL1131133, “A novel class of adenosine A3 receptor ligands. 1. 3-(2-Pyridinyl)isoquinoline derivatives” (J Med Chem, 1998) are described below.

Assay [1] concerns the target Adenosine receptor A2a (Rattus norvegicus) (UniProt P30543). The assay can be described thus: Displacement of specific [3H]CGS-21680 binding in rat striatal membrane (Adenosine A2A receptor) at concentration of […]. Type of assay: cell membranes. Conditions: Striatum. The method, boiled down: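 A2A binding used rat striatal membranes and [3H]CGS 21680. Percentage displacement of specific binding was measured at one fixed test-compound concentration (n = 2-3).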

The target in assay [2] is T1, Adenosine receptor A1 (Rattus norvegicus) (UniProt P25099).
T1 sequence (whole entry): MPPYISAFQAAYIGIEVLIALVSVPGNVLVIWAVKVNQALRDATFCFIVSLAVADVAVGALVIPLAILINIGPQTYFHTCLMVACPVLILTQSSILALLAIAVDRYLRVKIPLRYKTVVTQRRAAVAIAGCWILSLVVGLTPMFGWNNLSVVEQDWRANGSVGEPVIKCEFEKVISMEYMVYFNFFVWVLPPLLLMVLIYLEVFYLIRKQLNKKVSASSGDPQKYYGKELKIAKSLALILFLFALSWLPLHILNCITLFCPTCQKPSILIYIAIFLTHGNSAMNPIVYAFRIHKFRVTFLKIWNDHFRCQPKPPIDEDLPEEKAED
The assay can be described thus: Displacement of specific [3H]DPCPX binding at rat cortical membrane (Adenosine A1 receptor) at concentration of […]. The method, boiled down: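 A1 binding used rat cortical membranes and [3H]DPCPX. Percentage displacement of specific binding was measured at one fixed test-compound concentration (n = 2-3).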

Assay [3] deals with T2, Adenosine receptor A3 (Homo sapiens) (UniProt P0DMS8).
T2 sequence (whole entry): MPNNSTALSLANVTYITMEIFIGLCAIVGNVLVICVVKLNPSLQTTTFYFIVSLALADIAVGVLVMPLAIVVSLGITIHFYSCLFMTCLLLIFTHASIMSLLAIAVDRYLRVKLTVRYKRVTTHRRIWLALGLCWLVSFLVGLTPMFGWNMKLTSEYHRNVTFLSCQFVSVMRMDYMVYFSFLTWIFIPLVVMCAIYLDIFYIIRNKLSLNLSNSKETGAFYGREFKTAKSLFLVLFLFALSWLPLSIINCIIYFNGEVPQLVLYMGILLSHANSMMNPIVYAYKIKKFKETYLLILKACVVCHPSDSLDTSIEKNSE
The assay can be described thus: Displacement of [125I]AB-MECA from human adenosine A3 receptor expressed in HEK 293 cells at […]. Conditions: HEK293. Format: cell-based. The method, boiled down:
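Membranes from HEK 293 cells stably expressing the human A3 receptor were incubated with [125I]AB-MECA. Percentage displacement of specific binding was measured at a single test-compound concentration (n = 2-3).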
In general terms: Displacement assays read how much labelled ligand stays bound in the presence of the test substance.

In assay [4] the target is T3, Adenosine receptor A3 (Homo sapiens, UniProt P0DMS8).
T3 sequence (P0DMS8 whole entry): T2 sequence (whole entry)
The assay can be described thus: Displacement of specific [125I]AB-MECA binding at human adenosine A3 receptor expressed in HEK 293 cells. Format: cell-based, HEK293.

Assay [5] deals with T3, Adenosine receptor A3. Put plainly: biochemical.

As a reminder, the Ki is the equilibrium dissociation constant of an inhibitor or competing ligand from its target. Low values mean tighter binding, high ones weaker binding.

Sequence of Adenosine receptor A2a (Rattus norvegicus) (P30543 whole entry): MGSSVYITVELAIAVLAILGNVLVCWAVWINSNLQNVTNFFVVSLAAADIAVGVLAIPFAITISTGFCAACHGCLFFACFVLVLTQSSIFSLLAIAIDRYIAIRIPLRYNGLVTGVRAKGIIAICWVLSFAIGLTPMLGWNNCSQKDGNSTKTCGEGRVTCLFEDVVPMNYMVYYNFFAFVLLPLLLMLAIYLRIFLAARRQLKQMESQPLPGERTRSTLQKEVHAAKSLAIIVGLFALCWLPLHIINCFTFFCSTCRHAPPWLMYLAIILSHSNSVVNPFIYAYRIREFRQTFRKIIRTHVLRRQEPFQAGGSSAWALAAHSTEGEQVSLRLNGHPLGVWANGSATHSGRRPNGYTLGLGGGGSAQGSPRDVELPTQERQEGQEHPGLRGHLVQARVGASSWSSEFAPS

In the case of `CCc1nc(-c2ccccn2)cc2ccccc12`, the Displacement in assay [1] is 25%; in assay [2], 30%. The matching figures for `COc1ccc(C(=N)Nc2nc(-c3ccccn3)cc3ccccc23)cc1`: 5% and 18%. `CC(C(=O)c1ccccc1)c1nc(-c2ccccn2)cc2ccccc12` (stereo unspecified) returned a Displacement in assay [1] of 5%.

For the molecule `Nc1nc(-c2ccccn2)cc2ccccc12`, the Displacement in assay [1] was 28%; in assay [2], 19%; in assay [3] it was 17%. On to `CC(=O)N(C(C)=O)c1nc(-c2ccccn2)cc2ccccc12`, for which the Displacement in assay [1] was 18%; in assay [2], 34%. In assay [2], `N=CNc1nc(-c2ccccn2)cc2ccccc12` gave a Displacement of 47%. Consider `Nc1nc2ccc(Cl)cc2c2nc(-c3ccco3)nn12` [CGS-15943], for which the Ki on Adenosine receptor A3 [4] was found to be 143 nM; on Adenosine receptor A3 [5], 7.9 nM.

As for `Cc1cccc(C(=N)Nc2nc(-c3ccccn3)cc3ccccc23)c1`, the Displacement worked out at 0% in assay [1] and 43% in assay [2].

Regarding `N=C(Nc1nc(-c2ccccn2)cc2ccccc12)c1cccc(Cl)c1`, the Displacement in assay [1] turned out to be 14%; in assay [2] it was 49%.

Consider `N=C(Nc1nc(-c2ccccn2)cc2ccccc12)c1ccc(Cl)cc1`, for which the results for the Displacement in assay [1] and in assay [2] were 7% and 20%, respectively.

For the molecule `COC(=O)C1=C2C=CN(C)C=C2c2nc(-c3ccccc3)nn2C1`, the affinity at Adenosine receptor A3 [4], expressed as Ki, was 172 nM. Turning to `N=C(Nc1nc(-c2ccccn2)cc2ccccc12)c1ccc(Cl)c(Cl)c1`, the Displacement in assay [1] worked out at 2%; in assay [2] it was 21%. In assay [1], `c1ccc(-c2nc(-c3ccccn3)cc3ccccc23)cc1` gave a Displacement of 31%. Consider `Clc1nc(-c2ccccn2)cc2ccccc12`, for which the Displacement in assay [1] worked out at 29%; in assay [2], 43%.

With `Cc1ccc(C(=N)Nc2nc(-c3ccccn3)cc3ccccc23)cc1`, the results for the Displacement in assay [1] and in assay [2] were 34% and 12%, respectively. Take `N=C(Nc1nc(-c2ccccn2)cc2ccccc12)c1ccccc1`: the Displacement in assay [2] amounted to 34%.

The molecule `CS(=O)(=O)c1nc(-c2ccccn2)cc2ccccc12` displayed a Displacement in assay [1] of 54%. Regarding `COc1cccc(C(=N)Nc2nc(-c3ccccn3)cc3ccccc23)c1`, the Displacement in assay [1] came out at 0%; in assay [2] it was 43%.

In turn, `COc1nc(-c2ccccn2)cc2ccccc12` registered a Displacement in assay [1] of 19%. `Cc1cccc(C)c1C(=O)N(C(=O)c1c(C)cccc1C)c1nc(-c2ccccn2)cc2ccccc12`: the Displacement in assay [1] and in assay [2] was 0% throughout.

`CSc1nc(-c2ccccn2)cc2ccccc12`: the Displacement in assay [1] was determined as 7%. On the same count and under the same terms, with `Oc1nc(-c2ccccn2)cc2ccccc12` the figure was 35%.
